According to ChEMBL document CHEMBL4311996 (Bioorg Med Chem Lett, 2019):

What was measured:
[1] = system: Vero; assay: (§1) Cytotoxicity against African green monkey Vero cells assessed as reduction in cell viability; type: cell-based; conditions: chlorocebus sabaeus, vero
[2] = system: Middle East respiratory syndrome-related coronavirus; assay: Antiviral activity against MERS-CoV KOR/KNIH/002_05_2015 infected in African green monkey Vero cells expressing viral spike protein by immunofluorescence assay; type: functional, organism-based; conditions: KOR/KNIH/002_05_2015, Vero
[3] = as §1; type: cell-based; conditions: chlorocebus sabaeus, Vero cells
[4] = Metabolic stability in human microsomes assessed as parent compound remaining measured after 30 mins; type: ADME, Microsome; conditions: read-out: Stability
[5] = AUC (0 to 24 hrs) in rat at 2 mg/kg, iv; type: ADME, organism-based; design: time < 24 hr, dose 2 mg/kg, route intravenous; conditions: in vivo
In short: (§2)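 Rats given single doses, 2 mg/kg intravenously or 5 mg/kg orally, with three animals per route (n = 3). Each parameter is taken from three determinations.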

[6] = Oral bioavailability in rat at 5 mg/kg; type: ADME, organism-based; conditions: in vivo
In short: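 Rats dosed at 5 mg/kg p.o., with comparison i.v. dosing at 2 mg/kg; n = 3 per route, three determinations.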

[7] = Cmax in rat at 5 mg/kg, po; type: ADME, organism-based; design: dose 5 mg/kg, route oral; conditions: in vivo; in short: as §2
[8] = system: NIH3T3; assay: Cytotoxicity against mouse NIH/3T3 cells assessed as reduction in cell viability; type: cell-based
[9] = Metabolic stability in rat microsomes assessed as parent compound remaining measured after 30 mins; type: ADME, Microsome; conditions: read-out: Stability
[10] = system: L929; assay: Cytotoxicity against mouse L929 cells assessed as reduction in cell viability; type: cell-based
[11] = target: Voltage-gated inwardly rectifying potassium channel KCNH2 (Homo sapiens, UniProt Q12809); assay: Binding affinity to human ERG
[12] = Metabolic stability in mouse microsomes assessed as parent compound remaining measured after 30 mins; type: ADME, Microsome; conditions: read-out: Stability
[13] = AUC (0 to infinity) in rat at 2 mg/kg, iv; type: ADME, organism-based; design: dose 2 mg/kg, route intravenous, time infinity; conditions: in vivo; in short: as §2
[14] = system: HFL1; assay: Cytotoxicity against human HFL1 cells assessed as reduction in cell viability; type: cell-based
[15] = Clearance in rat at 2 mg/kg, iv; type: ADME, organism-based; conditions: in vivo; in short: as §2
[16] = Half life in rat at 2 mg/kg, iv; type: ADME, organism-based; conditions: in vivo
[17] = system: CHO-K1; assay: Cytotoxicity against CHOK1 cells assessed as reduction in cell viability; type: cell-based; conditions: Cricetulus griseus

Sequence of Voltage-gated inwardly rectifying potassium channel KCNH2 (Q12809 whole entry): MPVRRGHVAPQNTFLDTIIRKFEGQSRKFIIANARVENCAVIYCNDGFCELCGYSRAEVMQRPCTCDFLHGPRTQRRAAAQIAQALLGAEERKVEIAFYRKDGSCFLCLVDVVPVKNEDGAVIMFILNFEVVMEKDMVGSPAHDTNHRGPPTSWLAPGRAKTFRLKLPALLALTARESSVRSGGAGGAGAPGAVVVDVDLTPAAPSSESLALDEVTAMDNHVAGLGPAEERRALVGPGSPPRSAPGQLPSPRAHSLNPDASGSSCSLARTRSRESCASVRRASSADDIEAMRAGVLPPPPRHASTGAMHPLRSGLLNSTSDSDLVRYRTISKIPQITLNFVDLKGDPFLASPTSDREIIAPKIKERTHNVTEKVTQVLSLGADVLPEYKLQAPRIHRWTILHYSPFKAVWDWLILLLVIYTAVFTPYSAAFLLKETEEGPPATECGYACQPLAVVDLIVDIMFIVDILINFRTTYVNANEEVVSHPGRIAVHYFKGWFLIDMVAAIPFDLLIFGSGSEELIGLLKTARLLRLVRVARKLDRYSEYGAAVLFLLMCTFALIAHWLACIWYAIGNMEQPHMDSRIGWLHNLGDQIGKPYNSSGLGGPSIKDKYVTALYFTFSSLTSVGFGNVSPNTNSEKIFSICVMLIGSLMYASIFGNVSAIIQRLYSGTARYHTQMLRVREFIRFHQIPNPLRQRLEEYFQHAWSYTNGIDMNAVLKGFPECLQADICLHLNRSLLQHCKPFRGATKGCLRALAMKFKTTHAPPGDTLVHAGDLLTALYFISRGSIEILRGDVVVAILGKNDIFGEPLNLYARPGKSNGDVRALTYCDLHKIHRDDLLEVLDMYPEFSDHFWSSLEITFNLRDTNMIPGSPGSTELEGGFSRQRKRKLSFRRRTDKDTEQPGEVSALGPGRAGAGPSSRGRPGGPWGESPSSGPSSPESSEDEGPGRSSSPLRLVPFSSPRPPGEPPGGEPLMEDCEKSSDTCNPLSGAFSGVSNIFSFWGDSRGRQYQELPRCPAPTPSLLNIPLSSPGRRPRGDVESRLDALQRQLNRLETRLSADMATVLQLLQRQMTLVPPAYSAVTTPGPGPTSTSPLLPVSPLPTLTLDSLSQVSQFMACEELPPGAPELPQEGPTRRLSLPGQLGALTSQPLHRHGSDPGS

| SMILES | CC50 [1] [µM] | IC50 [2] [µM] | also measured |
| --- | --- | --- | --- |
| CC(=O)c1c(Nc2ccc(Br)cc2)[nH]c2c(F)cc(F)cc2c1=O | > 25 | 1.13 | – |
| CC(=O)c1c(Nc2ccc(F)c(F)c2F)[nH]c2c(F)cc(F)cc2c1=O | > 25 | 0.53 | – |
| CCCCNc1[nH]c2c(F)cc(F)cc2c(=O)c1C(C)=O | > 25 | > 25 | – |
| CC(=O)c1c(NCc2ccc(F)cc2)[nH]c2c(F)cc(F)cc2c1=O | > 25 | 17.6 | – |
| CC(=O)c1c(OCc2ccc(Cl)c(Cl)c2)[nH]c2c(F)cc(F)cc2c1=O | > 25 | 7.8 | – |
| CC(=O)c1c(Nc2ccc(Cl)cc2)[nH]c2c(F)cc(F)cc2c1=O | > 25 | 1.44 | – |
| COc1ccc(Nc2[nH]c3c(F)cc(F)cc3c(=O)c2C(C)=O)cc1 | > 25 | > 25 | – |
| CC(C)C(=O)c1c(Nc2ccc(F)cc2F)[nH]c2c(Cl)cc(Cl)c(Cl)c2c1=O | – | 0.129 | CC50 [3]: > 25 µM |
| CC(=O)c1c(N2CCCCC2)[nH]c2c(F)cc(F)cc2c1=O | > 25 | > 25 | – |
| CC(C)C(=O)c1c(Nc2ccc(F)cc2F)[nH]c2c(F)cc(F)cc2c1=O | > 25 | 0.79 | – |
| CC(=O)c1c(N2CCOCC2)[nH]c2c(F)cc(F)cc2c1=O | > 25 | > 25 | – |
| CC(=O)c1c(NC(C)C)[nH]c2c(C(F)(F)F)cc(Cl)cc2c1=O | > 25 | 0.77 | – |
| CC(=O)c1c(NC(C)C)[nH]c2c(C(C)C)cccc2c1=O | – | > 25 | – |
| CC(C)C(=O)c1c(Nc2ccc(F)c(F)c2F)[nH]c2c(F)cc(F)cc2c1=O | > 25 | 0.086 | remaining at 0.5 h [4]: 52%; AUC [5]: 28300 ng·h/mL; F [6]: 56%; Cmax [7]: 2320 ng/mL; IC50 [8]: 65.6 µM; remaining at 0.5 h [9]: 44%; IC50 [10]: 15.8 µM; IC50 [11]: 6.9 µM; remaining at 0.5 h [12]: 35%; AUC(0-inf) [13]: 28900 ng·h/mL; IC50 [14]: 15.6 µM; clearance [15]: 1.17 mL/min/kg; half-life [16]: 4.6 h; IC50 [17]: 6.9 µM |
| CC(=O)c1c(Nc2ccc(F)cc2F)[nH]c2c(F)cc(Cl)cc2c1=O | > 25 | 0.98 | – |
| CC(C)Nc1[nH]c2c(C(F)(F)F)cc(Cl)cc2c(=O)c1C(=O)c1ccccc1 | – | > 25 | – |
| CC(C)C(=O)c1c(Nc2ccc(F)cc2F)[nH]c2c(C(F)(F)F)cc(Cl)cc2c1=O | 7.3 | 0.13 | – |
| CC(=O)c1c(NCc2ccc(F)cc2F)[nH]c2c(F)cc(F)cc2c1=O | > 25 | 5.9 | – |
| CC(=O)c1c(Nc2ccc(F)cc2F)[nH]c2c(C(F)(F)F)cc(Cl)cc2c1=O | 7.3 | 0.15 | – |
| CC(=O)c1c(Nc2ccc(F)cc2F)[nH]c2c(F)cc(F)cc2c1=O | > 25 | 1.06 | – |
| CC(C)C(=O)c1c(Nc2ccc(F)c(F)c2F)[nH]c2c(Cl)ccc(Cl)c2c1=O | 10.9 | 0.166 | – |
| COc1cccc(Nc2[nH]c3c(F)cc(F)cc3c(=O)c2C(C)=O)c1 | > 25 | > 25 | – |
| CC(=O)c1c(Nc2ccc(F)cc2F)[nH]c2c(Cl)cc(Cl)c(Cl)c2c1=O | > 25 | 0.29 | – |
| CC(C)C(=O)c1c(Nc2ccc(F)c(F)c2F)[nH]c2c(Cl)cc(Cl)c(Cl)c2c1=O | 6.4 | 0.1 | – |
| CC(=O)c1c(Nc2ccc(F)cc2F)[nH]c2c([N+](=O)[O-])cc(Cl)cc2c1=O | > 25 | 1.16 | – |
| COc1ccc(CNc2[nH]c3c(F)cc(F)cc3c(=O)c2C(C)=O)cc1 | > 25 | > 25 | – |
| CC(=O)c1c(NC(C)C)[nH]c2c(C)cc(C)cc2c1=O | – | > 25 | – |
